Experimental data from ChEMBL document CHEMBL4765357, “Development of small-molecule inhibitors of fatty acyl-AMP and fatty acyl-CoA ligases in Mycobacterium tuberculosis” (Eur J Med Chem, 2020).
Values after ≈ are worked out from the molar mass of the structure shown.

Tests used:
[1] = tested on: Mycobacterium tuberculosis; test: Antimycobacterial activity against Mycobacterium tuberculosis H37Rv ATCC 27294 assessed as inhibition of bacterial growth under GAST medium condition after 7 to 14 days by broth microdilution method; format: functional; settings: time 7-14 day
In short: (§1)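 Mtb H37Rv ATCC 27294 by broth microdilution in GAST or 7H9 base with 5 g/L BSA fraction V, 0.8 g/L NaCl and 0.05% tyloxapol. Carbon source was 20 mM glycerol/10 mM glucose or 0.05 mM sodium palmitate. Compounds came from DMSO stocks with DMSO-only controls. Inoculum was 10⁴-10⁵ cells; growth was read at 7 and 14 days. MIC is the concentration giving >99% growth inhibition; runs were in triplicate.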

[2] = tested on: Mycobacterium tuberculosis; test: Antimycobacterial activity against Mycobacterium tuberculosis H37Rv ATCC 27294 assessed as inhibition of bacterial growth under 7H9 medium condition after 7 to 14 days by broth microdilution method; format: functional; settings: time 7-14 day; in short: as §1
[3] = tested on: Mycobacterium tuberculosis; test: Antimycobacterial activity against Mycobacterium tuberculosis H37Rv ATCC 27294 assessed as inhibition of bacterial growth under 7H9 medium condition after 7 to 14 days in presence of palmitate by broth microdilution method; format: functional; settings: time 7-14 day; in short: as §1
[4] = molecular target: T1, Medium/long-chain-fatty-acid--CoA/3-oxocholest-4-en-26-oate--CoA ligase (Mycobacterium tuberculosis, UniProt P9WQ51); test: Inhibition of Mycobacterium tuberculosis H37Rv FACL19 Spectra expressed in Escherichia coli BL21(DE3) cells assessed as cleavage of MEsG by spectroscopic analysis; settings: read-out: Ki(app)
T1 sequence (P9WQ51 whole entry): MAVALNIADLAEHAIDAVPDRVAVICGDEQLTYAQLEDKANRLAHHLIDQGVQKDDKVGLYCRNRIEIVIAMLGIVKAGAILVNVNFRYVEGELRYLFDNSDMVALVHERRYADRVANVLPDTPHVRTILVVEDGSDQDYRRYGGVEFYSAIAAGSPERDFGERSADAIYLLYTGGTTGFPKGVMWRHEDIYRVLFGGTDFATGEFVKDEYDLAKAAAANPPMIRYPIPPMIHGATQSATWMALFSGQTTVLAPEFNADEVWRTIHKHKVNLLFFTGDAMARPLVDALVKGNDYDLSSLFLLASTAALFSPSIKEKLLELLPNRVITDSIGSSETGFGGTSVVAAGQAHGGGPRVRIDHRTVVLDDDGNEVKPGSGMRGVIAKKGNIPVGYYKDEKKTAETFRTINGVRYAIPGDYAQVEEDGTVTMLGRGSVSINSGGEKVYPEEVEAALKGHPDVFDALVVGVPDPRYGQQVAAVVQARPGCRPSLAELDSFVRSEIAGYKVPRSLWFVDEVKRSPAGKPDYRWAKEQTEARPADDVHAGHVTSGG
In short: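 FACL19 (0.167 μM) with 250 μM dodecanoic acid in a coupled MesG assay with pyrophosphatase and nucleoside phosphorylase. Buffer was 50 mM Tris·HCl pH 8.0 with 2.5 mM ATP, 5 mM MgCl₂, 0.5 mM DTT and 150 mM hydroxylamine. Apparent Ki came from a Morrison tight-binding fit.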

[5] = molecular target: T2, Long-chain-fatty-acid--AMP ligase FadD28 (Mycobacterium tuberculosis, UniProt P9WQ59); test: Inhibition of Mycobacterium tuberculosis H37Rv FAAL28 Spectra expressed in Escherichia coli BL21(DE3) cells assessed as cleavage of MEsG by spectroscopic analysis; settings: read-out: Ki(app)
T2 sequence (P9WQ59 whole entry): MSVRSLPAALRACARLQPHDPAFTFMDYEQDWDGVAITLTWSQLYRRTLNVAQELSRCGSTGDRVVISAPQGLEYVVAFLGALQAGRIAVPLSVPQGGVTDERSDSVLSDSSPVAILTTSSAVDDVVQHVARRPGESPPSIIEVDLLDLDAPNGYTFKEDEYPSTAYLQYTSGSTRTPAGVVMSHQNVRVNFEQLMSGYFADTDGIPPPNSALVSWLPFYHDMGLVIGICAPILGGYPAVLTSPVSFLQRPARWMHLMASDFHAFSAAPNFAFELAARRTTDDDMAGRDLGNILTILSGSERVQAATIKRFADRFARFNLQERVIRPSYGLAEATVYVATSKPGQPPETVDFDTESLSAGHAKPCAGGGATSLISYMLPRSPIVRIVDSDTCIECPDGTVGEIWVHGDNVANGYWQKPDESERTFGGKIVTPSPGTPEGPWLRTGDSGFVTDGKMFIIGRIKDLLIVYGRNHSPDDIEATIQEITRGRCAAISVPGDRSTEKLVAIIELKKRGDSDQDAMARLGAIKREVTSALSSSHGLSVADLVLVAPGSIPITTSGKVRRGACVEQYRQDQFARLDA
In short: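 Coupled continuous assay with pyrophosphatase (0.04 U) and nucleoside phosphorylase (0.1 U), using 0.45 μM FAAL28 and 33 μM tetradecanoic acid. Buffer was 50 mM Tris·HCl pH 8.0 with 2.5 mM ATP, 5 mM MgCl₂, 0.5 mM DTT, 150 mM hydroxylamine and 0.2 mM MesG. Apparent Ki came from a Morrison equation fit.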

Vero = test: Cytotoxicity against African green monkey Vero cells assessed as reduction in cell viability after 72 hrs by MTT assay; format: cell-based; settings: Chlorocebus sabaeus
In short: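 Vero cells were seeded at (2.5–5.0) × 10⁴ per well in MEM with 5% FBS and penicillin/streptomycin. Compounds were added from 20 mM DMSO stocks to a final 100 μM. Controls were 0.5% and 50% DMSO, all in triplicate. After 72 h at 37 °C in 5% CO₂, cells got 1 mg/mL MTT for 3 h. Formazan was dissolved in isopropanol and read at 570/650 nm, with viability expressed relative to DMSO control.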

[6] = tested on: Mycolicibacterium smegmatis; test: Antimycobacterial activity against Mycobacterium smegmatis; format: functional
[7] = Inhibition of Mycobacterium tuberculosis PKS13
[8] = molecular target: T2, Long-chain-fatty-acid--AMP ligase FadD28; test: Inhibition of Mycobacterium tuberculosis H37Rv His-tagged FAAL28 expressed in Escherichia coli; settings: read-out: Ki(app)
[9] = molecular target: T1, Medium/long-chain-fatty-acid--CoA/3-oxocholest-4-en-26-oate--CoA ligase; test: Inhibition of Mycobacterium tuberculosis H37Rv His-tagged FACL19 expressed in Escherichia coli; settings: read-out: Ki(app)
[10] = tested on: Mycobacterium tuberculosis; test: Antimycobacterial activity against Mycobacterium tuberculosis H37Rv after 16 hrs; format: functional

What does the source list for CCCCCCCCCC(=O)NS(=O)(=O)OC[C@H]1O[C@@H](n2cnc3c(N)ncnc32)[C@H](O)[C@@H]1O?
MIC [1]: 1.56 µM (≈ 0.781 µg/mL); MIC [2]: 100 µM (≈ 50.1 µg/mL); MIC [3]: > 100 µM; Ki [4]: > 100 µM; Ki [5]: 88 µM; IC50 (Vero): 10.1 µM

For CCCCCCCCCCCCOP(=O)(O)OC[C@H]1O[C@@H](n2cnc3c(N)ncnc32)[C@H](O)[C@@H]1O, which MIC [6] is on record?
The MIC was 20 µM (≈ 10.3 µg/mL).

What does the source list for CCCCCCCC(=O)NS(=O)(=O)OC[C@H]1O[C@@H](n2cnc3c(N)ncnc32)[C@H](O)[C@@H]1O?
MIC [1]: 12.5 µM (≈ 5.91 µg/mL); MIC [2]: 100 µM (≈ 47.3 µg/mL); MIC [3]: > 100 µM; Ki [4]: > 100 µM; Ki [5]: > 100 µM; IC50 (Vero): 6 µM

With NCCCCCCCCCCCC(=O)NS(=O)(=O)OC[C@H]1O[C@@H](n2cnc3c(N)ncnc32)[C@H](O)[C@@H]1O as the compound, how does the MIC [1] read?
Its MIC is 3.13 µM (≈ 1.7 µg/mL).

What about the MIC [2] of the same compound?
Its MIC is 50 µM (≈ 27.2 µg/mL).

And the MIC [3]?
Its MIC is 12.5 µM.

And the Ki [4]?
The Ki was 93.3 µM.

What about the Ki [5] of the same compound?
Its Ki is greater than 100 µM.

And the IC50 (Vero)?
The IC50 was 27.1 µM.

What does the source list for CCCC(=O)NS(=O)(=O)OC[C@H]1O[C@@H](n2cnc3c(N)ncnc32)[C@H](O)[C@@H]1O?
MIC [1]: > 100 µM; MIC [2]: > 100 µM; MIC [3]: > 100 µM; Ki [4]: > 100 µM; Ki [5]: > 100 µM; IC50 (Vero): 81.4 µM

With Cc1cc2oc(=O)cc(-c3cccc(N)c3)c2c(C)c1-c1ccc(CN2CCOCC2)cc1 as the compound, how does the IC50 [7] read?
Its IC50 is 0.5 µM.

For CCCCCCCCCCCCCC(=O)NS(=O)(=O)OC[C@H]1O[C@@H](n2cnc3c(N)ncnc32)[C@H](O)[C@@H]1O, which MIC [1] is on record?
The MIC was 0.39 µM (≈ 0.217 µg/mL).

What about the MIC [2] of the same compound?
Its MIC is 50 µM (≈ 27.8 µg/mL).

And the MIC [3]?
The MIC was 100 µM.

What about the Ki [4] of the same compound?
The Ki was 10 µM.

What about the Ki [5] of the same compound?
Its Ki is 1.4 µM.

What about the IC50 (Vero) of the same compound?
Its IC50 is 0.9 µM.

For C=CCCCCCCCCC(=O)NS(=O)(=O)OC[C@H]1O[C@@H](n2cnc3c(N)ncnc32)[C@H](O)[C@@H]1O, which MIC [1] is on record?
Its MIC is 0.39 µM (≈ 0.2 µg/mL).

And the MIC [2]?
The MIC was 25 µM (≈ 12.8 µg/mL).

What about the MIC [3] of the same compound?
The MIC was 25 µM.

And the Ki [4]?
The Ki was greater than 100 µM.

And the Ki [5]?
Its Ki is greater than 100 µM.

And the IC50 (Vero)?
The IC50 was 11.6 µM.

Which results are given for CCCCCCCCCCCC(=O)NS(=O)(=O)OC[C@H]1O[C@@H](n2cnc3c(N)ncnc32)[C@H](O)[C@@H]1O?
Ki [8]: 1.5 µM; Ki [9]: 4.9 µM; MIC [10]: 100 µM (≈ 52.9 µg/mL); MIC [1]: 0.19 µM (≈ 0.1 µg/mL); MIC [2]: 50 µM (≈ 26.4 µg/mL); MIC [3]: 50 µM; Ki [4]: 67.4 µM; Ki [5]: 6.4 µM; IC50 (Vero): 28.7 µM

Which results are given for CCCCCCCCCOCC(=O)NS(=O)(=O)OC[C@H]1O[C@@H](n2cnc3c(N)ncnc32)[C@H](O)[C@@H]1O?
MIC [1]: 0.098 µM (≈ 0.052 µg/mL); MIC [2]: 25 µM (≈ 13.3 µg/mL); MIC [3]: 25 µM; Ki [4]: > 100 µM; Ki [5]: > 100 µM; IC50 (Vero): 8.7 µM

Which MIC [1] does the source give for Nc1ncnc2c1ncn2[C@@H]1O[C@H](COS(=O)(=O)NC(=O)CCCCCCCCCCO)[C@@H](O)[C@H]1O here?
Its MIC is 6.25 µM (≈ 3.32 µg/mL).

What about the MIC [2] of the same compound?
The MIC was 100 µM (≈ 53.1 µg/mL).

And the MIC [3]?
Its MIC is 100 µM.

And the Ki [4]?
Its Ki is greater than 100 µM.

What about the Ki [5] of the same compound?
Its Ki is 92.7 µM.

And the IC50 (Vero)?
Its IC50 is 42.7 µM.

Which MIC [1] does the source give for CCCCCCCCC/C=C/C(=O)NS(=O)(=O)OC[C@H]1O[C@@H](n2cnc3c(N)ncnc32)[C@H](O)[C@@H]1O here?
Its MIC is 100 µM (≈ 52.7 µg/mL).

What about the MIC [2] of the same compound?
Its MIC is greater than 100 µM.

And the MIC [3]?
The MIC was greater than 100 µM.

What about the Ki [4] of the same compound?
Its Ki is greater than 100 µM.

And the Ki [5]?
The Ki was greater than 100 µM.

What about the IC50 (Vero) of the same compound?
Its IC50 is 10.4 µM.

What does the source list for CCCCCCCCCCCCCCCCCC(=O)NS(=O)(=O)OC[C@H]1O[C@@H](n2cnc3c(N)ncnc32)[C@H](O)[C@@H]1O?
MIC [1]: 100 µM (≈ 61.3 µg/mL); MIC [2]: 100 µM (≈ 61.3 µg/mL); MIC [3]: > 100 µM; Ki [4]: 2.4 µM; Ki [5]: 0.5 µM; IC50 (Vero): 0.1 µM
